Test results published in ChEMBL document CHEMBL1144512, “Synthesis and trypanocidal activity of ent-kaurane glycosides” (2007).
Active and inactive are the calls of the source. The rule behind the calls is not given here.

Legend:
Trypanosoma cruzi [1] = experiment: Trypanocidal activity against Trypanosoma cruzi Y blood stream trypomastigotes assessed as parasite lysis at 0.31 mM relative to control; format: functional
Outline: (§1)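 Infected blood with Y-strain bloodstream trypomastigotes was exposed to compound in 1% DMSO plus TCM199 at final 0.31–5.0 mM. Tubes were incubated 24 h at 4C. An aliquot was examined microscopically and parasites counted. Activity was calculated as percent parasite reduction versus negative control (1% DMSO + TCM199). DMSO and gentian violet control tubes were run in parallel.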

Trypanosoma cruzi [2] = experiment: Trypanocidal activity against Trypanosoma cruzi Y blood stream trypomastigotes assessed as parasite lysis at 0.63 mM relative to control; format: functional; outline: as §1
Trypanosoma cruzi [3] = experiment: Trypanocidal activity against Trypanosoma cruzi Y blood stream trypomastigotes assessed as parasite lysis at 1.25 mM relative to control; format: functional; outline: as §1
Trypanosoma cruzi [4] = experiment: Trypanocidal activity against Trypanosoma cruzi Y blood stream trypomastigotes assessed as parasite lysis at 2.50 mM relative to control; format: functional; outline: as §1
Trypanosoma cruzi [5] = experiment: Trypanocidal activity against blood stream Trypanosoma cruzi Y trypomastigotes assessed as parasite lysis at 5 mM relative to control; format: functional; outline: as §1
Blood [6] = experiment: Induction of total haemolysis in Albino mouse blood infected with Trypanosoma cruzi Y at 1.25 mM; format: functional, tissue-based
Outline: (§2)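 Erythrocyte lysis was scored in the in vitro trypomastigote tubes as partial or total haemolysis. Infected blood (0.2 mL) was mixed with compound in 1% DMSO plus TCM199 at final 0.31, 0.63, 1.25, 2.50 and 5.0 mM. Tubes were incubated 24 h at 4C and examined microscopically.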

Blood [7] = experiment: Induction of total haemolysis in Albino mouse blood infected with Trypanosoma cruzi Y at 2.5 mM; format: functional, tissue-based; outline: as §2
Blood [8] = experiment: Induction of total haemolysis in Albino mouse blood infected with Trypanosoma cruzi Y at 5 mM; format: functional, tissue-based; outline: as §2
Trypanosoma cruzi [9] = experiment: Trypanocidal activity in Swiss albino mouse inoculated with Trypanosoma cruzi Y blood trypomastigotes assessed as parasitaemia reduction administered after 7th day of inoculation at 250 mg/kg, po after 4 hrs relative to control; format: functional; set-up: scale not given: the % may be the effect or the level left
Outline: (§3)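 Male Swiss albino mice (18–20 g, 30 days old) were infected ip with 5×10^4 Y-strain blood trypomastigotes. At peak parasitaemia (day 7), a single oral 250 mg/kg dose in DMSO 0.1 mL plus LIT 0.9 mL was given. Circulating parasites were counted microscopically before and 4 and 6 h after dosing. Percent reduction was taken versus pre-treatment count, with three mice per group, mean ± SD, and Split-Plot test.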

Trypanosoma cruzi [10] = experiment: Trypanocidal activity in Swiss albino mouse inoculated with Trypanosoma cruzi Y blood trypomastigotes assessed as parasitaemia reduction administered after 7th day of inoculation at 250 mg/kg, po after 6 hrs relative to control; format: functional; set-up: scale not given: the % may be the effect or the level left; outline: as §3

| Structure (SMILES) | Activity (Trypanosoma cruzi [1]) | Activity (Trypanosoma cruzi [2]) | Activity (Trypanosoma cruzi [3]) | Activity (Trypanosoma cruzi [4]) | Activity (Trypanosoma cruzi [5]) | Activity (Blood [6]) | Activity (Blood [7]) | Activity (Blood [8]) | Activity (Trypanosoma cruzi [9]) | Activity (Trypanosoma cruzi [10]) |
| --- | --- | --- | --- | --- | --- | --- | --- | --- | --- | --- |
| C=C1C[C@@]23CC[C@H]4[C@@](C)(CCC[C@@]4(C)C(=O)O)[C@@H]2CC[C@@H]1C3 [KAURENOIC ACID] | 0% | 90% | 100% | 100% | 100% | Active | Active | Active |  |  |
| CN(C)c1ccc(C(=C2C=CC(=[N+](C)C)C=C2)c2ccc(N(C)C)cc2)cc1.[Cl-] [GENTIAN VIOLET] | 67% | 100% | 100% | 100% |  |  |  |  |  |  |
| COC(=O)[C@]1(C)CCC[C@@]2(C)C3CC[C@@H]4C[C@@]3(CCC21)C[C@@H]4CO (stereo partly specified) | 45% | 94% |  | 100% | 100% |  |  |  |  |  |
| O=C(Cn1ccnc1[N+](=O)[O-])NCc1ccccc1 [BENZNIDAZOLE] |  |  |  |  |  |  |  |  | 91.7% | 92.6% |
| C=C1C[C@@]23CC[C@@H]4[C@](C)(CO)CCC[C@@]4(C)[C@@H]2CC[C@H]1C3 |  |  | 66% | 72% | 100% |  |  |  |  |  |
| C=C1C[C@@]23CCC4[C@@](C)(CCC[C@@]4(C)C(=O)OC)C2CC[C@@H]1C3 (stereo partly specified) | 45% | 48% | 88% | 100% | 100% |  |  |  | 56.5% | 51.5% |
| C=C1C[C@@]23CCC4[C@](C)(CO[C@@H]5O[C@@H](CO)[C@H](O)[C@@H](O)[C@@H]5OC(C)=O)CCC[C@@]4(C)C2CC[C@@H]1C3 (stereo partly specified) |  |  | 0% | 0% | 56% |  |  |  |  |  |
